Data: PubChem BioAssay AID624079 (The Scripps Research Institute Molecular Screening Center, 2012)
Several values for one entry are separate records, joined by “and”; a condition that tells them apart may be missing. Equal values may be shown once.

Molecular target: metallo-beta-lactamase VIM-2 (Pseudomonas aeruginosa)
Test: VIM-2 metallo-beta-lactamase inhibitors, late-stage follow-up, biochemical, absorbance, probe candidates and analogs (AID 624079)
Conditions: purified VIM-2, nitrocefin hydrolysis, epi-absorbance
Procedure, shortened: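 Measure: four-parameter IC50 from OD-converted fluorescence. Assay system: purified VIM-2 metallo-beta-lactamase enzyme, Pseudomonas aeruginosa target. Quantity: 0.132 nM enzyme. Probe or stimulus: nitrocefin at 60 µM. Times: 15 min preincubation, 25 min nitrocefin hydrolysis, 25 °C, EDTA stop. Detection: Plate-fluorescence quench, ex 480 nm, em 530 nm. Replication: triplicates.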

In the case of `CN1CCN(NC(=O)CN2C(=O)/C(=C/c3c(Cl)cccc3Cl)SC2=S)CC1`, the IC50 is reported as 3.98 µM and 4.55 µM.
With `CN1CCN(NC(=O)CN2C(=O)/C(=C/c3c(Cl)ccc(Cl)c3Cl)SC2=S)CC1` the IC50 was 0.548 µM.
